pIC50: −log10 of the molar value.
Key:
[1] = target: Calcium/calmodulin-dependent protein kinase type 1 (Homo sapiens) (UniProt Q14012); experiment: Inhibition of CAMK1 (unknown origin) at 10 uM by [33P]-ATP radiometric assay
Procedure, shortened: (§1)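 Radiometric kinase profiling: purified recombinant kinase (~10–50 nM final) with substrate, assay buffer and compound at 10 µM (control 10% DMSO). Started with 33P-ATP (50 µM stock, 0.8 µCi), run 30 min at ambient temperature, then spotted onto P81 phosphocellulose and washed in 1% phosphoric acid. Scintillation counted, no-substrate blank subtracted, single measurement, result given as % change versus control.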

[2] = target: Casein kinase I isoform alpha (Homo sapiens) (UniProt P48729); experiment: Inhibition of CK1alpha1 (unknown origin) at 10 uM by [33P]-ATP radiometric assay; procedure, shortened: as §1
Chain of Casein kinase I isoform alpha (Homo sapiens) (P48729 2-337 limits assumed): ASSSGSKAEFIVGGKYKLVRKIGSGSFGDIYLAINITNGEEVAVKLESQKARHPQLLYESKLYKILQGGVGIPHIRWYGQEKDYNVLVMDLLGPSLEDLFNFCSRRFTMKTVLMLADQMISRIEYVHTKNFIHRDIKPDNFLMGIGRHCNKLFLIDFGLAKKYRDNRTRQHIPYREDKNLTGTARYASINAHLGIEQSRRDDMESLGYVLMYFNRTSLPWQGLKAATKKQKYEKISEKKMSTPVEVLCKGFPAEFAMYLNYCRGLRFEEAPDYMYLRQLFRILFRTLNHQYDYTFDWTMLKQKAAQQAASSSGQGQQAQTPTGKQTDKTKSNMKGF

[3] = target: Calcium/calmodulin-dependent protein kinase type II subunit alpha (Homo sapiens) (UniProt Q9UQM7); experiment: Inhibition of CAMK2-alpha (unknown origin) at 10 uM by [33P]-ATP radiometric assay; procedure, shortened: as §1
Chain of Calcium/calmodulin-dependent protein kinase type II subunit alpha (Homo sapiens) (Q9UQM7 whole entry): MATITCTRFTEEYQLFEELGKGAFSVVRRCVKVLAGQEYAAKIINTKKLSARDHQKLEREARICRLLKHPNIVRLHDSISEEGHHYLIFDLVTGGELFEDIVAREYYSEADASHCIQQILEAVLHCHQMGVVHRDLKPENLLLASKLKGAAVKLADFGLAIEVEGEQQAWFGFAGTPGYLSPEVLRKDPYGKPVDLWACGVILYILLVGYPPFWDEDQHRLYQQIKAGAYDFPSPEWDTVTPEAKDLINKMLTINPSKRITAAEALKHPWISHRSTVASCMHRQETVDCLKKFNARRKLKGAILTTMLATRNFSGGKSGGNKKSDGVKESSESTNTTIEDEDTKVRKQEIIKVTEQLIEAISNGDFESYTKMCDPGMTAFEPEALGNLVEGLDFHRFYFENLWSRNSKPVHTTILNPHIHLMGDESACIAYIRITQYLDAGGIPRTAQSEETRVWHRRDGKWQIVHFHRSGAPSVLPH

[4] = target: Mast/stem cell growth factor receptor Kit (Homo sapiens) (UniProt P10721); experiment: Inhibition of c-KIT (unknown origin) at 10 uM by [33P]-ATP radiometric assay
Chain of Mast/stem cell growth factor receptor Kit (Homo sapiens) (P10721 whole entry): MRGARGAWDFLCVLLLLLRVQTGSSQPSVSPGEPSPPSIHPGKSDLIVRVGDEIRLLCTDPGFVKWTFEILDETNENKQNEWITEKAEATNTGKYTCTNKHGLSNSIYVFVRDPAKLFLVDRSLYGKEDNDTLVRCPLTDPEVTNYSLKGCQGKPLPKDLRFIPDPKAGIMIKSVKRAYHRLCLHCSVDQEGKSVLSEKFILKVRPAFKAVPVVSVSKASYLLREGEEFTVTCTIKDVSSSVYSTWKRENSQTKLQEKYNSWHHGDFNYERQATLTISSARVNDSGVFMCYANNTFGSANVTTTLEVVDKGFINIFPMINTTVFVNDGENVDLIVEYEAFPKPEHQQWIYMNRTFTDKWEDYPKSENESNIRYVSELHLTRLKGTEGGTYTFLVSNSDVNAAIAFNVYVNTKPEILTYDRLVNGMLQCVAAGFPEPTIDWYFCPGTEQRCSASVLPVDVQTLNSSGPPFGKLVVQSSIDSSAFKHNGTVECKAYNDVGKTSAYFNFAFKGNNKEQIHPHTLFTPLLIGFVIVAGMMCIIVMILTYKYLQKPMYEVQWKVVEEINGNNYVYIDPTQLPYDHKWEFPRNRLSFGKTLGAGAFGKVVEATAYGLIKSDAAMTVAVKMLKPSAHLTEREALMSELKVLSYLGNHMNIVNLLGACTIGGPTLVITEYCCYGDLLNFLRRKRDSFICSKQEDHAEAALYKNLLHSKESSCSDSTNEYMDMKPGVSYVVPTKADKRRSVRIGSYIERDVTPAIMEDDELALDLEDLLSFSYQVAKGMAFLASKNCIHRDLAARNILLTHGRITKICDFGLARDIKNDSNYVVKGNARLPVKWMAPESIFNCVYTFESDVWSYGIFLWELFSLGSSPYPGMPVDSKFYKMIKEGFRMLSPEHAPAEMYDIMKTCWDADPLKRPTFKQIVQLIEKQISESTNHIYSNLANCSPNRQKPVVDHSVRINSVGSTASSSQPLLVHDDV
Procedure, shortened: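 Radiometric kinase profiling: purified recombinant kinase (~10–50 nM final) with substrate, assay buffer and compound at 10 µM (control 10% DMSO). Started with 33P-ATP (50 µM stock, 0.8 µCi), run 30 min at ambient temperature, then spotted onto P81 phosphocellulose and washed in 1% phosphoric acid.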

[5] = target: Focal adhesion kinase 1 (Homo sapiens) (UniProt Q05397); experiment: Inhibition of FAK (unknown origin) at 10 uM by [33P]-ATP radiometric assay; procedure, shortened: as §1
MCF7 [6] = experiment: Induction of apoptosis in human MCF7 cells assessed as late apoptotic cells at 1 uM after 72 hrs by annexin V-FITC/propidium iodide staining-based flow cytometric method (reference value: 2.6%); format: functional
[7] = target: Protein kinase C beta type (Homo sapiens) (UniProt P05771); experiment: Inhibition of […]-beta2 (unknown origin) at 10 uM by [33P]-ATP radiometric assay; procedure, shortened: as §1
Chain of Protein kinase C beta type (Homo sapiens) (P05771 2-671 limits assumed): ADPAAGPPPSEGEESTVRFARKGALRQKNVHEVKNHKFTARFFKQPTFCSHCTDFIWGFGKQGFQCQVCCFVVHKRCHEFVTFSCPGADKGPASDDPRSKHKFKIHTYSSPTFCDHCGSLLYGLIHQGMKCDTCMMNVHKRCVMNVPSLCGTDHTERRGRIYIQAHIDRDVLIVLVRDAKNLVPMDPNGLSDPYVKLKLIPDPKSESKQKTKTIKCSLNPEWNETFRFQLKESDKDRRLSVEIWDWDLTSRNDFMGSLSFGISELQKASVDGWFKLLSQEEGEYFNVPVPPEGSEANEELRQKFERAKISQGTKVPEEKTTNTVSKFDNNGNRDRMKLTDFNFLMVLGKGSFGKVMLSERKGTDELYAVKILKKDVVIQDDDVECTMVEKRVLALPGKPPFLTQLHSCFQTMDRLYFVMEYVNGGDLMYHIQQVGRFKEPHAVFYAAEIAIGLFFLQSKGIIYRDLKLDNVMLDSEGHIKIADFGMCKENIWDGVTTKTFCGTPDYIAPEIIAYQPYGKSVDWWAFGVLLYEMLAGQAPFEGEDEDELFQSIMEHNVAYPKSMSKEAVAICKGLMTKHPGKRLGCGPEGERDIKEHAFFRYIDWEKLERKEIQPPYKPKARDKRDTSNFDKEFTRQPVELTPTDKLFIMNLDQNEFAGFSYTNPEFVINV

[8] = target: Mitogen-activated protein kinase 8 (Homo sapiens) (UniProt P45983); experiment: Inhibition of JNK1 (unknown origin) at 10 uM by [33P]-ATP radiometric assay; procedure, shortened: as §1
Chain of Mitogen-activated protein kinase 8 (Homo sapiens) (P45983 whole entry): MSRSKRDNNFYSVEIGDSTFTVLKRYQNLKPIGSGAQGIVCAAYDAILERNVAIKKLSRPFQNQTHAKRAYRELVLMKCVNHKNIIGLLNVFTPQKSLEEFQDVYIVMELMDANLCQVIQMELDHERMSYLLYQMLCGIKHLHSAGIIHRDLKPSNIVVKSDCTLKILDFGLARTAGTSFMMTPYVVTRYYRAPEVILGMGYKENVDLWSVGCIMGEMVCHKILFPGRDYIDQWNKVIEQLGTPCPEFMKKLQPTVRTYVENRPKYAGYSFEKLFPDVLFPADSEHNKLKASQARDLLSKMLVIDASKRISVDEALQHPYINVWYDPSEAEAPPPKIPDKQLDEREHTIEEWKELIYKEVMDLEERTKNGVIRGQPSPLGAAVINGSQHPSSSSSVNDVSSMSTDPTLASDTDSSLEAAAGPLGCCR

[9] = target: Fibroblast growth factor receptor 1 (Homo sapiens) (UniProt P11362); experiment: Inhibition of FGFR1 (unknown origin) at 10 uM by [33P]-ATP radiometric assay; procedure, shortened: as §1
MCF7 [10] = experiment: Induction of apoptosis in human MCF7 cells assessed as viable cells at 1 uM after 72 hrs by annexin V-FITC/propidium iodide staining-based flow cytometric method (reference value: 76%); format: functional; settings: MCF7, 72 h, read-out: Activity
HCT-116 = experiment: Antiproliferative activity against human HCT116 cells after 72 hrs by MTT assay; format: functional, cell-based; settings: HCT-116, 72 h
Procedure, shortened: (§2)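 MTT viability assay. Cells grown in RPMI-1640 with 10% heat-inactivated FBS, L-glutamine and 1% penicillin/streptomycin, used within 20 passages. Seeded at 5×10^3 cells/well, left overnight at 37 °C, then exposed to final concentrations of 0.005–50 µM (0.1% DMSO) for up to 72 h. MTT added for 3 h, formazan dissolved in DMSO, absorbance read at 550 nm. IC50 derived relative to untreated controls.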

A2780 = experiment: Antiproliferative activity against human A2780 cells after 72 hrs by MTT assay; format: functional, cell-based; settings: A2780, 72 h; procedure, shortened: as §2
MCF7 [11] = experiment: Induction of apoptosis in human MCF7 cells assessed as late apoptotic cells at 10 uM after 72 hrs by annexin V-FITC/propidium iodide staining-based flow cytometric method (reference value: 2.6%); format: functional
MCF7 [12] = experiment: Induction of apoptosis in human MCF7 cells assessed as early apoptotic cells at 1 uM after 72 hrs by annexin V-FITC/propidium iodide staining-based flow cytometric method (reference value: 9%); format: functional
K562 = experiment: Antiproliferative activity against human K562 cells after 72 hrs by MTT assay; format: functional, cell-based; settings: K562, 72 h
MCF7 [13] = experiment: Induction of apoptosis in human MCF7 cells assessed as necrotic cells at 1 uM after 72 hrs by annexin V-FITC/propidium iodide staining-based flow cytometric method (reference value: 12.6%); format: functional
[14] = target: Vascular endothelial growth factor receptor 1 (Homo sapiens) (UniProt P17948); experiment: Inhibition of FLT1 (unknown origin) at 10 uM by [33P]-ATP radiometric assay; procedure, shortened: as §1
MCF7 [15] = experiment: Induction of apoptosis in human MCF7 cells assessed as early apoptotic cells at 10 uM after 72 hrs by annexin V-FITC/propidium iodide staining-based flow cytometric method (reference value: 9%); format: functional
[16] = target: Activin receptor type-2A (Homo sapiens) (UniProt P27037); experiment: Inhibition of ACVR2A (unknown origin) at 10 uM by [33P]-ATP radiometric assay; procedure, shortened: as §1
Chain of Activin receptor type-2A (Homo sapiens) (P27037 whole entry): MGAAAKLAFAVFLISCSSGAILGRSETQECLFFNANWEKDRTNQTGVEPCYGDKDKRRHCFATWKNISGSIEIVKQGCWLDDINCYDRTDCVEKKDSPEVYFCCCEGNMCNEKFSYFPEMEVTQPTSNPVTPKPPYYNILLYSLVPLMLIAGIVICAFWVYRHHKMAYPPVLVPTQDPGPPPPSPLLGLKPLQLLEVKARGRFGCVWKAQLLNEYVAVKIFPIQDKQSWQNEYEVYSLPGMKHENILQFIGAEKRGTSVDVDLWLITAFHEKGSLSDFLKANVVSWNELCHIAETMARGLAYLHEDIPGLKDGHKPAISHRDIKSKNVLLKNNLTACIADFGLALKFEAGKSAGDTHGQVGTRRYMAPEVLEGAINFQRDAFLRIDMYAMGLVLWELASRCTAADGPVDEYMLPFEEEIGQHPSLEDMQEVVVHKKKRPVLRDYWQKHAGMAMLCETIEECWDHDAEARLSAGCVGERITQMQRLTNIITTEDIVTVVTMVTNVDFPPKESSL

[17] = target: Receptor tyrosine-protein kinase erbB-2 (Homo sapiens) (UniProt P04626); experiment: Inhibition of HER2 (unknown origin) at 10 uM by [33P]-ATP radiometric assay; procedure, shortened: as §1
[18] = target: Mitogen-activated protein kinase 3 (Homo sapiens) (UniProt P27361); experiment: Inhibition of ERK1 (unknown origin) at 10 uM by [33P]-ATP radiometric assay; procedure, shortened: as §1
[19] = target: Epidermal growth factor receptor (Homo sapiens) (UniProt P00533); experiment: Inhibition of EGFR (unknown origin) at 10 uM by [33P]-ATP radiometric assay; procedure, shortened: as §1
Chain of Epidermal growth factor receptor (Homo sapiens) (P00533 whole entry): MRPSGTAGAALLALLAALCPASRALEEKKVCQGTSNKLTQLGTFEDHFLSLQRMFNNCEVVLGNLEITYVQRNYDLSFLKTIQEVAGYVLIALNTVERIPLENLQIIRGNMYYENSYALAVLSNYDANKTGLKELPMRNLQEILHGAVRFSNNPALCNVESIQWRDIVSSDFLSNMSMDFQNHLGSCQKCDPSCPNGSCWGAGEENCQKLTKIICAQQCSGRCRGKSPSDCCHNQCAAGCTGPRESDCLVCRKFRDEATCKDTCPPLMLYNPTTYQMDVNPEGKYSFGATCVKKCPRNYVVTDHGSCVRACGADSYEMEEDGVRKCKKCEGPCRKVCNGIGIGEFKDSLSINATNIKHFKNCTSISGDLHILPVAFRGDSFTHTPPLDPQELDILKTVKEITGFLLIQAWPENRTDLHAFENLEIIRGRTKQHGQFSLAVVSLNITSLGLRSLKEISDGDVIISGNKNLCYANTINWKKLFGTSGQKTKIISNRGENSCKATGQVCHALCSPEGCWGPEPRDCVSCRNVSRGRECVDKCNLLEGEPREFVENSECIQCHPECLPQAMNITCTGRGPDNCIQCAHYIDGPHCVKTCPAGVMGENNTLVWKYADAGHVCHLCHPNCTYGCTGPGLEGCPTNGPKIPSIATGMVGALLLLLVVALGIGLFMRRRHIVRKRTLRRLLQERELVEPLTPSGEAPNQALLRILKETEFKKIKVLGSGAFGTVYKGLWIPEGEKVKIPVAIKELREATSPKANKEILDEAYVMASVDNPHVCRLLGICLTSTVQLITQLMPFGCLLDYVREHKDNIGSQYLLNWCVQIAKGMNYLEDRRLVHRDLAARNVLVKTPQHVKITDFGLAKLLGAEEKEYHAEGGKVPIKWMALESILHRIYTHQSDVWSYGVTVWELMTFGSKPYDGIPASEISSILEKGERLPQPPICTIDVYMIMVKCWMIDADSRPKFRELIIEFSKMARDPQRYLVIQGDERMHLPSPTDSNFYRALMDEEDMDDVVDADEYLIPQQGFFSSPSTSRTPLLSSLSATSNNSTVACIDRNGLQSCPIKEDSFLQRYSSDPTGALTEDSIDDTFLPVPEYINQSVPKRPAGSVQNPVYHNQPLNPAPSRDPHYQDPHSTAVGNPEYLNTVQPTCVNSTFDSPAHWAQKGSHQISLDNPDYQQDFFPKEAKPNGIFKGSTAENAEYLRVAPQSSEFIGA

[20] = target: Hepatocyte growth factor receptor (Homo sapiens) (UniProt P08581); experiment: Inhibition of MET (unknown origin) at 10 uM by [33P]-ATP radiometric assay; procedure, shortened: as §1
MCF7 [21] = experiment: Induction of apoptosis in human MCF7 cells assessed as viable cells at 10 uM after 72 hrs by annexin V-FITC/propidium iodide staining-based flow cytometric method (reference value: 76%); format: functional; settings: MCF7, 72 h, read-out: Activity
[22] = target: Cyclin-dependent kinase 16 (Homo sapiens) (UniProt Q00536); experiment: Inhibition of CDK16 (unknown origin) at 10 uM by [33P]-ATP radiometric assay; procedure, shortened: as §1
MCF7 [23] = experiment: Induction of apoptosis in human MCF7 cells assessed as early apoptotic cells at 5 uM after 72 hrs by annexin V-FITC/propidium iodide staining-based flow cytometric method (reference value: 9%); format: functional
MCF7 [24] = experiment: Induction of apoptosis in human MCF7 cells assessed as viable cells at 5 uM after 72 hrs by annexin V-FITC/propidium iodide staining-based flow cytometric method (reference value: 76%); format: functional; settings: MCF7, 72 h, read-out: Activity
MCF7 [25] = experiment: Induction of apoptosis in human MCF7 cells assessed as necrotic cells at 10 uM after 72 hrs by annexin V-FITC/propidium iodide staining-based flow cytometric method (reference value: 12.6%); format: functional
MCF7 [26] = experiment: Antiproliferative activity against human MCF7 cells after 72 hrs by MTT assay; format: functional, cell-based; settings: MCF7, 72 h; procedure, shortened: as §2
MCF7 [27] = experiment: Induction of apoptosis in human MCF7 cells assessed as necrotic cells at 5 uM after 72 hrs by annexin V-FITC/propidium iodide staining-based flow cytometric method (reference value: 12.6%); format: functional
MCF7 [28] = experiment: Induction of apoptosis in human MCF7 cells assessed as late apoptotic cells at 5 uM after 72 hrs by annexin V-FITC/propidium iodide staining-based flow cytometric method (reference value: 2.6%); format: functional
[29] = Antiproliferative activity against human WM793B cells after 72 hrs by MTT assay; format: functional, cell-based; procedure, shortened: as §2
MCF7 [30] = experiment: Induction of apoptosis in human MCF7 cells assessed as increase of early apoptotic cells at 1 to 10 uM after 72 hrs by annexin V-FITC/propidium iodide staining-based flow cytometric method relative to control; format: functional
Procedure, shortened: (§3)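 MCF-7 cells treated 72 h at final 1, 5, 10 µM, then annexin V-FITC/PI stained in pH 7.4 HEPES binding buffer and analysed by flow cytometry. Early or late apoptotic cell fraction expressed as percent change versus vehicle control: (sample − control)/control × 100. Triplicates.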

MCF7 [31] = experiment: Induction of apoptosis in human MCF7 cells assessed as increase of late apoptotic cells at 10 uM after 72 hrs by annexin V-FITC/propidium iodide staining-based flow cytometric method relative to control; format: functional; procedure, shortened: as §3
MCF7 [32] = experiment: Induction of apoptosis in human MCF7 cells assessed as increase of early apoptotic cells after 72 hrs by annexin V-FITC/propidium iodide staining-based flow cytometric method; format: functional, cell-based; procedure, shortened: as §3

Chain of Calcium/calmodulin-dependent protein kinase type 1 (Homo sapiens) (Q14012 whole entry, looked up): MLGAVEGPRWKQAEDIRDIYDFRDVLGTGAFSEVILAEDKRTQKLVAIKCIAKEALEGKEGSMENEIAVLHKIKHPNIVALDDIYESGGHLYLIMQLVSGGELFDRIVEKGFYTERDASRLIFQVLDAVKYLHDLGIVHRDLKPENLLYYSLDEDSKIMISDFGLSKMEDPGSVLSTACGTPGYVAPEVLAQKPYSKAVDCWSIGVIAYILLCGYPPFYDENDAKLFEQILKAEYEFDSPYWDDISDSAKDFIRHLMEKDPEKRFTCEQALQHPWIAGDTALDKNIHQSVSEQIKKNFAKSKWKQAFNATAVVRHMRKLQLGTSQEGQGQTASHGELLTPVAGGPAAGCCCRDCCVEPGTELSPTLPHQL

SMILES	inhibition [1] [%]	inhibition [2] [%]	inhibition [3] [%]	inhibition [4] [%]	inhibition [7] [%]	inhibition [8] [%]	inhibition [9] [%]	pIC50 (HCT-116)	pIC50 (A2780)	pIC50 (K562)	inhibition [16] [%]	inhibition [18] [%]	inhibition [19] [%]	inhibition [20] [%]	inhibition [22] [%]	pIC50 (MCF7 [26])	pIC50 [29]	also measured
COc1ccc2nc3nc(NCc4ccc(CN5CCN(C)CC5)cc4)[nH]c(=O)c3nc2c1	19	-1	8	-9	-7	-7	8	7.30	7.30	< 4.30	-6	7	25	2	12	7.40		inhibition [5]: -10%; Activity (MCF7 [6]): 3.7%; viability at 1 µM (MCF7 [10]): 78.4%; Activity (MCF7 [11]): 5.4%; Activity (MCF7 [12]): 8.1%; Activity (MCF7 [13]): 9.7%; inhibition [14]: 12%; Activity (MCF7 [15]): 6.2%; inhibition [17]: -2%; viability at 10 µM (MCF7 [21]): 72.2%; Activity (MCF7 [23]): 5%; viability at 5 µM (MCF7 [24]): 72.3%; Activity (MCF7 [25]): 16.3%; Activity (MCF7 [27]): 18.6%; Activity (MCF7 [28]): 4.1%
Cc1ccc2nc3nc(NCc4ccc(CN5CCN(C)CC5)cc4)[nH]c(=O)c3cc2c1	18		0	36	3	-4	50	6.09	6.49	4.87		5	12	18	-1	6.28	4.98	inhibition [17]: 4%
CSc1nc2nc3ccc(C)cc3cc2c(=O)[nH]1																5.75		
Cc1ccc(NC(=O)c2ccc(CN3CCN(C)CC3)cc2)cc1Nc1nccc(-c2cccnc2)n1 [IMATINIB]	10	11	1		10		1	4.71	5.05	5.46	-2	-2	9	10	10	5.15		
Cc1ccc2nc3nc(NCc4ccc(CN5CCCCC5)cc4)[nH]c(=O)c3cc2c1								5.14	5.82	4.80						5.63	4.96	
Cc1ccc2nc3nc(NCCO)[nH]c(=O)c3cc2c1																6.77		
COc1ccc(CCN2CCC(Nc3nc4nc5ccc(C)cc5nc4c(=O)[nH]3)CC2)cc1	19	9	4	-7	7	10	1	6.77	6.70	< 4.30	-5	8	-2	7	18	6.80	< 4.30	fold change (FC) (MCF7 [30]): 2; fold change (FC) (MCF7 [31]): 12; Activity (MCF7 [6]): 13.3%; viability at 1 µM (MCF7 [10]): 66.7%; Activity (MCF7 [11]): 30%; Activity (MCF7 [12]): 12.4%; Activity (MCF7 [13]): 7.6%; inhibition [14]: -5%; Activity (MCF7 [32]): Dose-dependent effect; Activity (MCF7 [15]): 20.7%; viability at 10 µM (MCF7 [21]): 44.6%; Activity (MCF7 [23]): 18%; viability at 5 µM (MCF7 [24]): 64.1%; Activity (MCF7 [25]): 4.8%; Activity (MCF7 [27]): 3.6%; Activity (MCF7 [28]): 14.1%

Source: ChEMBL document CHEMBL4152228, “Structural-based design, synthesis, and antitumor activity of novel alloxazine analogues with potential selective kinase inhibition” (Eur J Med Chem, 2018)
